# High-throughput results deposited in PubChem BioAssay by several laboratories.
# CHT PAM: human CHT allosteric activation; CHT-expressing cells, membrane potential dye, choline EC20; hits give high values; LV-AA mutant CHT in HEK293 cells; B-score at 10 µM; hit rate 0.49% among 310,000;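 active = initial fluorescence not abnormally high and integrated response B-score, plate-corrected, over 3 SD above library mean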
# T cell modulator: modulates CD8 T cell binding to vesicles | hit rate 0.068% among 330,000 | 2C CD8+ T cell-vesicle binding, flow cytometry; hits give low values | response (vesicle binding), % at 7 µM;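 active = response, share of CD8 T cells binding vesicles, and their 90th percentile fluorescence all below set limits, cut at about 80% in these data, passing the limit was not always enough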;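 note: values below 100% mean blocked vesicle binding to the CD8+ T cells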
#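 material = purified 2C TCR transgenic mouse naive CD8+ T cells | controls = Unloaded micro-vesicles (low), QL9 vesicles with 0.7% DMSO (high) | detection = cytometric PE anti-B7-1 and Alexa647 anti-CD8 signals after 1% paraformaldehyde fixation | incubation = binding step 1.5 h, 37 °C, antibody labelling 20 min, ice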
# VLA-4 inh: inhibition in a human VLA-4 binding assay | P13612 | VLA-4 expressing cells, ligand binding flow cytometry | inhibition, % (about 7 µM as worked out from the volumes in the protocol) | hit rate 0.2% among 330,000 | AID 2557; in the data active = inhibition above about 50%
# CHT inh: inhibitors of human choline transporter CHT | Q9GZV3 | CHT-expressing cells, membrane potential dye, choline response; hits give low values | B-score at 10 µM | hit rate 0.86% among 310,000;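 active = B-score over 3 SD under the library average, and starting fluorescence ratio not unusually high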;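 note: choline stimulus applied at its EC90 after an EC20 pre-addition; B-score computed on integrated fluorescence ratio after choline addition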
# CHT block conf: confirmation of human choline transporter CHT inhibitors; shares compounds with CHT inh; CHT-expressing cells, choline membrane potential dye; LV-to-AA substituted CHT, HEK293 cells; CHT activity remaining % of control (hits give low values), % at 10 µM; hit rate 70% among 2,400; AID 493221;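 active = choline transporter activity left, mean of duplicates at 10 µM, below buffer-only control mean minus 3 SD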;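 note: depolarization triggered by choline at its EC90 following an EC20 pre-addition; 0% = hemicholinium-3 full block and 100% = buffer-only control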
# HEK293 MPD ctr: activity in parental HEK293 cells lacking CHT | membrane potential dye, choline response; active = decrease or increase beyond buffer ±3SD | hit rate 4% among 2,400 | membrane potential ratio readout (active if shifted either direction beyond buffer ±3SD; no single direction) at 10 µM | shares compounds with CHT inh;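 note: parental cells lack the transporter so any hit is non-specific; ratio is peak minus trough fluorescence over baseline after EC90 choline challenge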
# Numbers without * were called inactive; i = inactive; · = no result shown. In the library only some 1.5% were active in any assay of this set; here they are far more common.
SMILES,CHT PAM,T cell modulator,VLA-4 inh,CHT inh,CHT block conf,HEK293 MPD ctr
CCn1c(CC(=O)Nc2ccccc2Cl)nnc1SCC(=O)NC1CCCC1,i,228,0,i,·,·
COc1ccc(-n2cccc2/C=C2\C(=N)N3N=C(C(C)C)SC3=NC2=O)cc1,i,188,3,-6.1*,i,i
O=[N+]([O-])c1cc(Cc2ccccc2)cc(C=Nc2ccc(N3CCOCC3)cc2)c1O,i,311,-37,-5.9*,66%*,i
CCCNC(=O)c1ccc2c(c1)nc(C)n2-c1cccc(Cl)c1,i,927,7,i,·,·
COc1ccc(CCN(C)c2ncnc3sccc23)cc1OC,i,420,4,i,·,·
CN(Cc1nc(-c2ccncc2)no1)S(=O)(=O)c1ccc(Br)cc1,i,277,-9,-8*,i,i
O=C(OCC(=O)N1CCCC1)c1ccc(OC(F)(F)F)cc1,i,612,-3,i,·,·
Cn1c(=O)c(C#N)c(-c2ccc(F)cc2)c2cc(C(=O)c3cc(Cl)cc(Cl)c3O)cnc21,i,453,-21,-8.2*,53%*,i
CC(=O)c1sc(-c2ccc(F)cc2)cc1NS(=O)(=O)c1ccc(C)cc1,i,413,-2,i,·,·
CNC(=O)[C@H]1O[C@@H](n2cnc3c(NCc4cccc(I)c4)ncnc32)[C@H](O)[C@@H]1O,i,215,9,-5.2*,44%*,i
CCn1ncc(Br)c1C(=O)NC(C)c1ccccc1 (centres undefined),i,890,-5,-5.8*,i,i
NC(=O)C1CCN(C(=O)Nc2csc3ccccc23)CC1,i,209,-7,i,·,·
CCOc1ccc2[nH]c(C)cc(=O)c2c1,i,106,1,i,·,·
CNc1nc(Nc2ccc(C(C)=O)cc2)nc(OC(C(F)(F)F)C(F)(F)F)n1,i,344,6,i,·,·
CCOC(=O)c1cnc2c(C(F)(F)F)cccc2c1N1CCOCC1,i,333,9,-5.8*,52%*,i
Cc1nc(=S)c2ccccc2[nH]1,i,319,13,i,·,·
CC(C)(CO)CNC(=O)CCc1nnc(-c2ccc(-c3ccccc3)cc2)o1,i,264,3,i,·,·
COc1ccc2nc(C)cc(N3CCN(c4ccccc4)CC3)c2c1,i,299,0,i,·,·
Cc1nc(CCNS(=O)(=O)c2cccnc2)cs1,i,314,22,i,·,·
Cc1ccc2nc(-c3cccnc3)c(NC3CCCCC3)n2c1,i,184,4,i,·,·
O=C(Oc1cccccc1=O)c1ccccc1,i,150,1,-6.9*,i,i
CCNC(=O)C1(c2ccccc2)CCCC1,i,663,7,-6.8*,i,i
CCN(CC(=O)Nc1cccc(OC)c1)c1ncnc2sc(C)c(C)c12,i,449,2,-5.5*,69%*,i
CCCOc1ccc(C2CC(=O)Nc3cc(OC)c(OC)cc32)cc1 (centres undefined),i,166,2,i,·,·
Cc1ccc(-c2csc3ncnc(N4CCN(C)CC4)c23)cc1C,i,211,-18,-11*,48%*,i
SMILES,CHT PAM,T cell modulator,VLA-4 inh,CHT inh,CHT block conf,HEK293 MPD ctr
CN1CCN(NC(=O)c2cc(-c3ccccn3)nc3ccccc23)CC1,i,277,20,i,·,·
CCCCn1c(Oc2ccc(C(=O)OC)cc2)nc2c1c(=O)n(C)c(=O)n2C,i,534,-1,-6.8*,i,i
O=C(CCC(=O)Nc1ccc(F)cc1)N/N=C/c1ccccc1,i,184,8,i,·,·
Cc1ccc(NC(=S)NNC(=O)C2CC2c2ccc(C)cc2)cc1 (centres undefined),i,651,7,-5.5*,58%*,i
NC(=O)C1CCN(C(=O)/C(=C/c2ccccc2)NC(=O)c2ccccc2)CC1,i,294,-1,i,·,·
CCCCNC(=O)c1ccc(NC(C)=O)c(Cl)c1,i,294,1,i,·,·
CCOC(=O)CNC(=O)CSc1nc(Cc2ccccc2)nc2ccccc12,i,225,-1,-6.6*,i,i
COc1ccc(NC(=O)c2cccc(Oc3ccc([N+](=O)[O-])cc3Cl)c2)cc1,i,191,3,i,·,·
O=C(O)c1ccc(-c2sc(Nc3ccccc3)n[n+]2-c2ccccc2)cc1,i,803,-10,i,·,·
Cc1cc(/C=N/NC(=O)c2ccncc2)c(C)n1-c1ccccc1,i,293,8,-6.8*,30%*,i
Cc1ccc(S(=O)(=O)Nc2cc(C(=O)NCCN(C)C)ccc2N2CCCCC2)cc1,i,511,-9,-15*,19%*,3.2*
CC(NS(=O)(=O)c1cc2c3c(c1)CCC(=O)N3CCC2)c1ccccc1 (centres undefined),i,190,5,i,·,·
Cc1ccc(-c2cccc(CN3CCN(C(C)C)C(CCO)C3)c2)o1 (centres undefined),i,211,22,-5.3*,37%*,i
O=C(NC1CCCCC1)C(c1ccc2ncccc2c1)N(Cc1ccccc1)C(=O)c1ccc2c(c1)OCCO2 (centres undefined),i,292,3,-6.7*,47%*,i
O=C(COC(=O)/C=C/C(=O)OCC(=O)NC12CC3CC(CC(C3)C1)C2)NC12CC3CC(CC(C3)C1)C2,i,285,27,i,·,·
O=C1/C(=C\c2ccccn2)SC(=S)N1c1ccc(S(=O)(=O)Nc2nccs2)cc1,i,383,-9,-7*,i,i
O=C(N/N=C/c1cn[nH]c1-c1ccc(Cl)cc1)c1ccc([N+](=O)[O-])cc1,i,220,11,-5.1*,60%*,i
COc1ccc(/C=C/C(=O)NC2CCCCCCC2)cc1S(=O)(=O)N1CCOCC1,i,295,5,-7.6*,20%*,i
Cc1ccc(NC(=S)NNc2ccc([N+](=O)[O-])cc2S(=O)(=O)Nc2ccccc2C(=O)O)cc1C,i,432,-380,-7.2*,50%*,i
Cc1cc(C)c2nc(N3CCN(C)CC3)c(C#N)cc2c1,i,300,-2,i,·,·
COc1cc(S(=O)(=O)N(Cc2ccccc2)Cc2ccccn2)ccc1-n1cnnn1,i,224,7,i,·,·
O=C(c1ccc2oc(CCc3ccccc3)nc2c1)N1CC[C@H](O)C1,i,276,8,i,·,·
CCN(CCCNC(=O)Cn1ncc2c([nH]c3ccc(C)cc32)c1=O)Cc1ccccc1,i,394,40,i,·,·
O=S(=O)(c1ccc(N2CCCC2)nc1)N1CCCC1,i,799,-5,-5.8*,43%*,i
COc1ccc(NS(=O)(=O)c2ccc(NC(=O)c3ccccc3Br)cc2)nn1,i,560,18,-8.5*,19%*,i
